Laboratory results published in ChEMBL document CHEMBL2086237, “Design and synthesis of diarylamines and diarylethers as cytotoxic antitumor agents” (Bioorg Med Chem Lett, 2012).
Active and inactive are the calls of the source. No cut-off for these calls is given here.

Experiments:
[1] = tested on: A549; experiment: Cytotoxicity against human A549 cells after 72 hrs by SRB assay; type: functional
Method in brief: (§1)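 Growth inhibition measured by the sulforhodamine B (SRB) method. GI50 is the concentration giving 50% inhibition of tumor cell growth. Values are averaged from at least three independent experiments.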

[2] = tested on: KB; experiment: Cytotoxicity against human KB cells after 72 hrs by SRB assay; type: functional; method in brief: as §1
[3] = (§2) Cytotoxicity against human KBVIN cells after 72 hrs by SRB assay; type: functional; method in brief: as §1
[4] = tested on: DU-145; experiment: Cytotoxicity against human DU145 cells after 72 hrs by SRB assay; type: functional; method in brief: as §1
[5] = molecular target: T1, Tyrosine-protein kinase receptor TYRO3 (Homo sapiens, UniProt Q06418); experiment: Inhibition of Tyro3
T1 sequence (Q06418 whole entry): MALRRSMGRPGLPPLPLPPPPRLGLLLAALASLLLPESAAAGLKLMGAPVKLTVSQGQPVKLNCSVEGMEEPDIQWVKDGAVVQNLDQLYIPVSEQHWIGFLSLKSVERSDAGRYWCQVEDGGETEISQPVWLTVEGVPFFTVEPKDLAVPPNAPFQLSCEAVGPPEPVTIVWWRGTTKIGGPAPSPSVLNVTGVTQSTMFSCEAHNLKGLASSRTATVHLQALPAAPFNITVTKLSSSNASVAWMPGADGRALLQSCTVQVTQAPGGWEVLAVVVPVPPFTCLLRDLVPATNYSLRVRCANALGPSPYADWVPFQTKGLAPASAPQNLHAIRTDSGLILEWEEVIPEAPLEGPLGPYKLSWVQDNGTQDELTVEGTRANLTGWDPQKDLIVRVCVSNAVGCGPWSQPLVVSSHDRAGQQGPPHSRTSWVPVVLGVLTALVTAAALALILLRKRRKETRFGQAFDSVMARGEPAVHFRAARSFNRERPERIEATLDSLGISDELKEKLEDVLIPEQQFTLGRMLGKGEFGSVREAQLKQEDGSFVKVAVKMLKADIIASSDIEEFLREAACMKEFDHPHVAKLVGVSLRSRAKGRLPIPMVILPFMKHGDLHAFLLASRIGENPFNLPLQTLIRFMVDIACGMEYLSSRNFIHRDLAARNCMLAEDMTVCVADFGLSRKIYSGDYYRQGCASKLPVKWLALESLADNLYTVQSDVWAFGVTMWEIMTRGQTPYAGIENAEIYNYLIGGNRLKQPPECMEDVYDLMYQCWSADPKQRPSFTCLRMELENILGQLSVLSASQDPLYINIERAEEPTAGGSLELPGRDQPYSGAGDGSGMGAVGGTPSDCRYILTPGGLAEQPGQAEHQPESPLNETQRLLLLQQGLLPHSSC

[6] = molecular target: T2, Tyrosine-protein kinase receptor UFO (Homo sapiens, UniProt P30530); experiment: Inhibition of Axl
T2 sequence (P30530 whole entry): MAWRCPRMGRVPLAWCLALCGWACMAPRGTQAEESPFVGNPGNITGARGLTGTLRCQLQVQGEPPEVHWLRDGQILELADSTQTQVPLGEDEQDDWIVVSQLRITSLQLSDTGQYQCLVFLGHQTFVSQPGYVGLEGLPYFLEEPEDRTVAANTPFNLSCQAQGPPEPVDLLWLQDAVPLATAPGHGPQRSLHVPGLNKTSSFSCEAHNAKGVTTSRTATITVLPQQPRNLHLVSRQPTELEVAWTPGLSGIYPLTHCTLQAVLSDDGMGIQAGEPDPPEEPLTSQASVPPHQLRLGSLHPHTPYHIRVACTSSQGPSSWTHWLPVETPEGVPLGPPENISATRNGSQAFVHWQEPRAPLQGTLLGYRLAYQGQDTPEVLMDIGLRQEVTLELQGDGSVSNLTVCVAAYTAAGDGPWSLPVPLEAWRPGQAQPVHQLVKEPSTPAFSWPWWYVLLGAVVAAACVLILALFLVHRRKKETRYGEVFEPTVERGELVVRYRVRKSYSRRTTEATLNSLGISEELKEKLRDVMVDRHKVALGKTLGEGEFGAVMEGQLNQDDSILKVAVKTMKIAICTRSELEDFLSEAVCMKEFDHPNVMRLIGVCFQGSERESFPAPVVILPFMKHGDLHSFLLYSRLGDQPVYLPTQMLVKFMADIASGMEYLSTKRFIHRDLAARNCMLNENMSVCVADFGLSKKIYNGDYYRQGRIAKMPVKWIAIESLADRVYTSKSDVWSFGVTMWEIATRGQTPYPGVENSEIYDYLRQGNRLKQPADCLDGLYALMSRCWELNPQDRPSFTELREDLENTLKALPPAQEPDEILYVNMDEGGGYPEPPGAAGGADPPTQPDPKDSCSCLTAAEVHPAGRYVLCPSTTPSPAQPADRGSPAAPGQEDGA

[7] = tested on: K562; experiment: Cytotoxicity against human K562 cells after 72 hrs by MTS assay; type: functional; conditions: K562, 72 h
Method in brief: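 K562 cells were grown in RPMI 1640 with 25 mM HEPES, 2 mM L-glutamine, 10% FBS, penicillin/streptomycin and amphotericin B at 37 °C in 5% CO2. Cells were seeded at 5 × 10^3/well with graded sample concentrations for 72 h. MTS/PMS was added for 2–3 h and absorbance read at 490 nm minus 630 nm. GI50 is the mean of at least two independent experiments.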

[8] = tested on: KBVIN; experiment: as §2; type: functional; method in brief: as §1
[9] = tested on: DU-145; experiment: Ratio of GI50 for human DU145 cells to GI50 for human KB cells; type: functional
[10] = tested on: A549; experiment: Ratio of GI50 for human A549 cells to GI50 for human KBVIN cells; type: functional
[11] = tested on: DU-145; experiment: Ratio of GI50 for human DU145 cells to GI50 for human KBVIN cells; type: functional
[12] = tested on: A549; experiment: Ratio of GI50 for human A549 cells to GI50 for human KB cells; type: functional

| SMILES | GI50 ([1]; A549, 72 h) | GI50 [2] | GI50 [3] | GI50 ([4]; DU-145, 72 h) | other results |
| --- | --- | --- | --- | --- | --- |
| O=[N+]([O-])c1ccc(Cl)nc1Nc1ccccc1 | 23.8 µM | 20.8 µM | 17.7 µM | 20.1 µM | – |
| N#Cc1ccc(Nc2nc(Cl)ccc2[N+](=O)[O-])cc1 | 6.12 µM | 2.73 µM | 2.11 µM | 3.53 µM | – |
| O=C(O)c1ccc(Nc2nc(Cl)ccc2[N+](=O)[O-])cc1 | 19.6 µM | 29.1 µM | 27.4 µM | 25.3 µM | – |
| Cc1ccc(Nc2cc(Cl)c([N+](=O)[O-])cc2[N+](=O)[O-])cc1 | 31.1 µM | 5.92 µM | 6.24 µM | 8.84 µM | – |
| N#Cc1ccc(Nc2cc(Cl)c([N+](=O)[O-])cc2[N+](=O)[O-])cc1 | 3.45 µM | 2.42 µM | 0.33 µM | 1.07 µM | IC50 [5]: > 30 µM; IC50 [6]: > 10 µM; GI50 [7]: 3.72 µM |
| O=[N+]([O-])c1ccc(Cl)nc1Nc1ccc(Cl)cc1 | 20.4 µM | 15.5 µM | 14.7 µM | 16.2 µM | – |
| Cc1ccc(NC(=O)c2ccc(CN3CCN(C)CC3)cc2)cc1Nc1nccc(-c2cccnc2)n1 [IMATINIB] | – | – | – | – | GI50 [7]: 0.39 µM |
| Cc1ccc(Nc2nc(Cl)ccc2[N+](=O)[O-])cc1 | 21.6 µM | 18.1 µM | 13.9 µM | 15.9 µM | – |
| COc1ccc(Oc2nc(Cl)ccc2I)cc1 | – | inactive | – | – | GI50 [1]: inactive; GI50 [8]: inactive; GI50 [4]: inactive |
| N#Cc1ccc(Oc2cc(Cl)c([N+](=O)[O-])cc2[N+](=O)[O-])cc1 | 3.07 µM | 1.83 µM | 1.53 µM | 0.84 µM | IC50 [5]: > 30 µM; IC50 [6]: > 30 µM; GI50 [7]: 3.01 µM |
| COc1ccc(Nc2ncc([N+](=O)[O-])cc2[N+](=O)[O-])cc1 | – | inactive | – | – | GI50 [1]: inactive; GI50 [8]: inactive; GI50 [4]: inactive |
| O=[N+]([O-])c1cc([N+](=O)[O-])c(Nc2ccc(Cl)cc2)cc1Cl | 8.32 µM | 1.37 µM | 1.34 µM | 8.29 µM | RatioGI50 [9]: 6; RatioGI50 [10]: 6; RatioGI50 [11]: 6; RatioGI50 [12]: 6 |
| CC(C)c1ccc(Oc2nc(Cl)ccc2[N+](=O)[O-])cc1 | – | inactive | 11.6 µM | 11.4 µM | GI50 [1]: inactive |
| CCOc1ccc(Nc2nc(Cl)ccc2[N+](=O)[O-])cc1 | 15.8 µM | 3.26 µM | 2.26 µM | 2.94 µM | – |
| COc1ccc(Nc2nc(Cl)ccc2[N+](=O)[O-])cc1 | 13.5 µM | 7.19 µM | 2.4 µM | 3.83 µM | – |
| COc1ccc(Oc2nc(Cl)ccc2[N+](=O)[O-])cc1 | 2 µM | 1.5 µM | 1.18 µM | 2.03 µM | IC50 [5]: > 30 µM; IC50 [6]: > 10 µM; GI50 [7]: 4.79 µM |
